Assay results taken from article PMC2923871 (Journal of Medicinal Chemistry, 2010).
Where two headings read alike, the source gives them in different places. Each block holds one compound with its values, some of them ahead of it.

What was measured:
[1] = test system: T. brucei; conditions: cited from earlier work
[2] = Pooled human liver microsomal assay; format: in vitro ADME; conditions: pooled human liver microsomes, 0.5 μM compound, NADPH
Outline: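 Microsomes at 0.5 mg/mL in 50 mM potassium phosphate, pH 7.4, reaction started with excess NADPH. Aliquots at 0, 3, 6, 9, 15 and 30 min quenched in acetonitrile, internal standard added, protein spun down, UPLC-MS/MS. Rate constant from exponential decay of compound/internal standard peak-area ratio. CLi scaled by incubation volume/mg protein and 52.5 mg protein/g liver. Verapamil positive control.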

[3] = phosphate buffer pH 7.4; previously reported compound; cited from earlier work
[4] = test system: bloodstream form T. b. brucei BS427; test: Trypanocidal activity, Alamar Blue assay; format: cell-based
[5] = Chemical stability in phosphate buffer at pH 7.4; format: physicochemical; conditions: pH 7.4, t1/2 pH 7.4, phosphate buffer pH 7.4

Structure (SMILES): CC1(C)O[C@H](COP(=O)(O)O)[C@H](C(=O)NO)O1 [compound 1, 2,3-O-Isopropylidene-4-erythrono hydroxamate]
EC50 ([1]; T. brucei cell culture, previously reported compounds): > 330000 nM
activity against the parasite ([1]; result in words): inactive

Structure (SMILES): COC(=O)[C@@H](C)NP(=O)(OC[C@H]1OC(C)(C)O[C@H]1C(=O)NO)Oc1ccc([N+](=O)[O-])cc1 (stereo partly drawn) [15a]
half-life [3]: about 50 min

Structure (SMILES): Cc1cccc(OP(=O)(N[C@@H](C(=O)OC(C)(C)C)C(C)C)OC[C@H]2OC(C)(C)O[C@H]2C(=O)NO)c1C (stereo partly drawn) [15q]
increase in activity ([4]; 15q relative to 15a): more than 5000 times

The next lines start with results.

PHLM Cli [2]: <0.5 mL/min/g
Structure (SMILES): CCOC(=O)[C@H](NP(=O)(OC[C@H]1OC(C)(C)O[C@H]1C(=O)NO)Oc1ccccc1)C(C)C (stereo partly drawn) [15f]

PHLM Cli [2]: <0.5 mL/min/g
Structure (SMILES): CCOC(=O)[C@H](NP(=O)(OC[C@H]1OC(C)(C)O[C@H]1C(=O)NO)Oc1cccc(C)c1C)C(C)C (stereo partly drawn) [15p]

PHLM Cli [2]: <0.5 mL/min/g
Structure (SMILES): CCOC(=O)[C@H](NP(=O)(OC[C@H]1OC(C)(C)O[C@H]1C(=O)NO)Oc1ccc(C)cc1)C(C)C (stereo partly drawn) [15l]

half-life [5]: 30 h
Structure (SMILES): COC(=O)[C@@H](C)NP(=O)(OC[C@H]1OC(C)(C)O[C@H]1C(=O)NO)Oc1cccc(C)c1C (stereo partly drawn) [15o]
IC50 ([4]; Trypanosoma brucei): 270 nM
